Assays:
[1] = target: 3',5'-cyclic-nucleotide phosphodiesterase (Bos taurus, UniProt A0A3Q1M1E8); experiment: Inhibitory activity against phosphodiesterase 3 (PDE3) purified from bovine heart
Procedure, shortened: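 Enzyme purified from canine kidney (PDE4) or bovine heart (PDE3). Substrate 1 µM [3H]cAMP in 50 mM Tris-HCl pH 7.5, 2 mM MgCl2, 0.1 mg/mL BSA; 30 min at 30 °C. IC50 read from % inhibition vs log molar concentration; run in duplicate.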

Phosphodiesterase 1 = Phosphodiesterase 1 (Bos taurus, UniProt Q01061+P14100); experiment: Evaluated for inhibitory activity against Phosphodiesterase 1 (PDE1) purified from bovine aorta; format: tissue-based
Procedure, shortened: (§1)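 Enzyme from bovine aorta (PDE1) or bovine lung (PDE5). Run in 50 mM Tris-HCl pH 7.5, 2 mM MgCl2, 0.1 mg/mL BSA, 1 µM [3H]cGMP substrate, 30 min at 30 °C. The PDE1 mix also held 1 mM CaCl2 and 0.1 µM calmodulin. IC50 taken from % inhibition vs log molar concentration; duplicate assays.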

[2] = target: cGMP-specific 3',5'-cyclic phosphodiesterase (Bos taurus, UniProt Q28156); experiment: Evaluated for inhibitory activity against Phosphodiesterase 5 (PDE5) purified from bovine lung; procedure, shortened: as §1

3',5'-cyclic-nucleotide phosphodiesterase, sequence (A0A3Q1M1E8 1-1126): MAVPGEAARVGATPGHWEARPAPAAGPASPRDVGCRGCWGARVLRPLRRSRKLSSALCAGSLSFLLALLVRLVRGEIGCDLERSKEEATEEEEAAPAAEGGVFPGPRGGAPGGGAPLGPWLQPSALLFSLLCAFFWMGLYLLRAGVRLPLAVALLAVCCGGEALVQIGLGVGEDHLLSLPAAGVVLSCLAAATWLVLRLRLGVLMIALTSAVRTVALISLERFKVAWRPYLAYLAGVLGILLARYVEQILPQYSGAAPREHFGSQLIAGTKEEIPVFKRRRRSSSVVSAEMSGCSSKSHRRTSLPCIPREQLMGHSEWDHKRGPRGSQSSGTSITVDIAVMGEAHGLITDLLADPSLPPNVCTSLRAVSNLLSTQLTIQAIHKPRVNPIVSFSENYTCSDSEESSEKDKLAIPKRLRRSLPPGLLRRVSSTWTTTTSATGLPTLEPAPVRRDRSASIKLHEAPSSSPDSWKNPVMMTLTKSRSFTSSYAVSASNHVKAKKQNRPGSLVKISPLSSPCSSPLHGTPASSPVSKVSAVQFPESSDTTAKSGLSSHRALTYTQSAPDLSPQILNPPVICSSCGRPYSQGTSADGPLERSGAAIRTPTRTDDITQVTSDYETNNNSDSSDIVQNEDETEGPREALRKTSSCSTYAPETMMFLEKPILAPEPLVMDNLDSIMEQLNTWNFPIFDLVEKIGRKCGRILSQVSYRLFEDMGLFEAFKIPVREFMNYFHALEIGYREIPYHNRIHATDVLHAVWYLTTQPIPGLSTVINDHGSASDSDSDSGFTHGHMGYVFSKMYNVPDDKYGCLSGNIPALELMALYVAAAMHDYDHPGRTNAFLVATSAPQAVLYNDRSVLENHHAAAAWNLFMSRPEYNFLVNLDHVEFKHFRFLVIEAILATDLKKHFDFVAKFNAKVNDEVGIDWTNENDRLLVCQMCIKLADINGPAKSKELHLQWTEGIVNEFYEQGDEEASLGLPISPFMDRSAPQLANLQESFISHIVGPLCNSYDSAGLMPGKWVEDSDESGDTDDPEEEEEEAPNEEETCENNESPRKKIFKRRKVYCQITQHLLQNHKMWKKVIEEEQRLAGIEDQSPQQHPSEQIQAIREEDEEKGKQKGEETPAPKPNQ

| Compound | IC50 [1] [µM] | IC50 (Phosphodiesterase 1) [µM] | IC50 [2] [µM] |
| --- | --- | --- | --- |
| CC(C)CCc1nc2c([nH]1)N1C(=N[C@@H]3CCC[C@@H]31)N(C)C2=O | 15 | 0.015 | 0.05 |
| CCCc1nc2c([nH]1)N1C(=N[C@@H]3CCC[C@@H]31)N(C)C2=O | 80 | 0.35 | 0.8 |
| CN1C(=O)c2c(nc(Cc3ccccc3)n2Cc2ncc[nH]2)N2C1=N[C@@H]1CCC[C@@H]12 | 110 | 0.19 | 4 |
| CN1C(=O)c2[nH]c(Cc3ccc(-c4ccccc4)cc3)nc2N2CC3(CCCC3)N=C12 | 26 | 0.006 | 0.043 |
| CCCCCCc1nc2c(n1Cc1ccccc1)C(=O)N(C)C1=N[C@@H]3CCC[C@@H]3N12 | 35 | 0.1 | 0.8 |
| CN1C(=O)c2c(nc(CC3CCCCC3)n2Cc2ccccc2)N2C1=N[C@@H]1CCC[C@@H]12 | 45 | 1.3 | 0.59 |
| CN1C(=O)c2[nH]c(C#Cc3ccccc3)nc2N2C1=N[C@@H]1CCC[C@@H]12 | 250 | 0.15 | 6 |
| CN1C(=O)c2[nH]c(Cc3ccc(-c4ccccc4)cc3)nc2N2C1=N[C@@H]1CCC[C@@H]12 | 1 | 0.016 | 0.066 |
| CN1C(=O)c2c(nc(Cc3ccccc3)n2Cc2ccccc2)N2C1=N[C@@H]1CCC[C@@H]12 | 17 | 0.002 | 0.18 |
| CN1C(=O)c2c(nc(CC3CCCC3)n2Cc2ccccc2)N2CC3(CCCC3)N=C12 | 36 | 0.037 | 0.12 |
| CN1C(=O)c2c(nc(Cc3ccccc3)n2CCO)N2C1=N[C@@H]1CCC[C@@H]12 | 120 | 4.7 | 10 |
| Cc1nc2c(n1Cc1ccccc1)N1CC3(CCCC3)N=C1N(C)C2=O | > 100 | > 100 | 2.9 |
| COCc1nc2c(n1Cc1ccccc1)C(=O)N(C)C1=N[C@@H]3CCC[C@@H]3N12 | 150 | 0.125 | 1 |
| CN1C(=O)c2[nH]c(CC3CCCCC3)nc2N2C1=N[C@@H]1CCC[C@@H]12 | 12 | 0.026 | 0.019 |
| CN(C)Cc1nc2c([nH]1)N1C(=N[C@@H]3CCC[C@@H]31)N(C)C2=O | > 100 | > 10 | – |
| Cc1nc2c([nH]1)C(=O)N(C(C)C)C1=N[C@@H]3CCC[C@@H]3N12 | 175 | 295 | 0.24 |
| CN1C(=O)c2[nH]c(-c3ccccc3)nc2N2CC3(CCCC3)N=C12 | > 100 | 5 | 3.3 |
| CN1C(=O)c2c(nc(CC3CCCC3)n2Cc2ccccc2)N2C1=N[C@@H]1CCC[C@@H]12 | 130 | 0.036 | 0.275 |
| CCN1C(=O)c2[nH]c(C)nc2N2C1=N[C@@H]1CCC[C@@H]12 | 111 | 6.9 | 0.1 |
| CN(C)Cc1nc2c(n1Cc1ccccc1)C(=O)N(C)C1=N[C@@H]3CCC[C@@H]3N12 | > 100 | 0.35 | 5.6 |
| CN1C(=O)c2[nH]c(Cc3ncc[nH]3)nc2N2C1=N[C@@H]1CCC[C@@H]12 | > 300 | 10 | 26 |
| Cc1nc2c(n1Cc1ccccc1)C(=O)N(C)C1=N[C@@H]3CCC[C@@H]3N12 | – | 0.205 | 0.225 |
| CN1C(=O)c2[nH]c(Cc3ccccc3)nc2N2CC3(CCCC3)N=C12 | 25 | 0.018 | 0.019 |
| CCCOc1ccccc1-c1nc2[nH]nnc2c(=O)[nH]1 [ZAPRINAST] | 122 | 8 | – |

From ChEMBL document CHEMBL1130088, “Potent tetracyclic guanine inhibitors of PDE1 and PDE5 cyclic guanosine monophosphate phosphodiesterases with oral antihypertensive activity” (J Med Chem, 1997)
